This is a sample that favours compounds with a hit; in the whole collection about 1.5% have one here.
AF4-AF9 inh: inhibitors of AF4 peptide binding to AF9, primary screen, biochemical, AlphaScreen, biotin-AF4 peptide, FLAG-AF9, single point; AID 651704, 2012; inhibition, % at 10 µM; Protein AF-9 (Homo sapiens), P42568; 350,000 tested, 0.47% active;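 active = every replicate reaching a set inhibition limit, whatever the replicate mean, cut at about 25% in these data; inconclusive = mean inhibition reaches that limit but some replicates miss it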;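 also: 0% = plate neutral control median and 100% = total signal loss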
S100A4 inh HTS: inhibitors of S100A4-myosin IIA peptide binding, primary screen, biochemical, fluorescence polarization, TAMRA-MyoIIA peptide | AID 652163, 2013 | Protein S100-A4 (Homo sapiens), P26447 | inhibition, % at 10.7 µM | 360,000 tested, 0.14% active;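 active = mean inhibition of at least 70% across replicates, with every replicate also reaching that level; inconclusive = mean inhibition reaches 70% but some replicates fall short; inactive = mean inhibition below 70%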
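Test system: S100A4 monomer protein. Medium: HEPES buffer with Ca2+, pH 7.2. Reagent: fluorescent myosin IIA peptide, 5 nM. Compound dosing: single-point compound testing. Timing: 5 min between mix addition and reading. Benchmarks: DMSO neutral and TFP positive wells.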
RAD52 inh: RAD52 DNA annealing inhibitors, primary screen, biochemical, FRET, single point, set 2; inhibition, % at 18.7 µM; DNA repair protein RAD52 homolog (Homo sapiens), P43351; recombinant RAD52 DNA annealing, FRET fluorescence; 360,000 tested, 0.46% active;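 active = every replicate showing at least 50% inhibition; inconclusive = mean inhibition at least 50% but not in every replicate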
dFosB activator: activators of delta FosB homodimer, primary screen, biochemical, fluorescence polarization, TAMRA-CDK5 oligo, single point; purified delta FosB; percent of positive-control signal above neutral wells; AID 493131, 2011; Protein FosB (Mus musculus), P13346; activation, % at 25 µM; 340,000 tested, 0.99% active;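 active = mean activation above about 17%, with every replicate also reaching it, limit read from the data, passing the limit was not always enough; inconclusive = only one of the two conditions met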
RAD54 branch: inhibitors of human RAD54 branch migration, primary screen, biochemical, fluorescence, single point; DNA repair and recombination protein RAD54-like (Homo sapiens), Q92698; RAD54 Holliday junction branch migration, FAM/BHQ fluorescence; inhibition, % at 10.4 µM; 360,000 tested, 0.14% active; AID 602329, 2012;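 active = mean normalized replicate activity at least 40 and at least half of replicates scoring 40 or more; inconclusive = only one of the two criteria met; inactive = mean below 40 and under half of replicates reaching 40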;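 also: 0% = median of neutral control wells and 100% = median of positive control wells; inhibitors cause a drop in the FAM fluorescence signal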
Target sequence (Q92698 whole entry, looked up): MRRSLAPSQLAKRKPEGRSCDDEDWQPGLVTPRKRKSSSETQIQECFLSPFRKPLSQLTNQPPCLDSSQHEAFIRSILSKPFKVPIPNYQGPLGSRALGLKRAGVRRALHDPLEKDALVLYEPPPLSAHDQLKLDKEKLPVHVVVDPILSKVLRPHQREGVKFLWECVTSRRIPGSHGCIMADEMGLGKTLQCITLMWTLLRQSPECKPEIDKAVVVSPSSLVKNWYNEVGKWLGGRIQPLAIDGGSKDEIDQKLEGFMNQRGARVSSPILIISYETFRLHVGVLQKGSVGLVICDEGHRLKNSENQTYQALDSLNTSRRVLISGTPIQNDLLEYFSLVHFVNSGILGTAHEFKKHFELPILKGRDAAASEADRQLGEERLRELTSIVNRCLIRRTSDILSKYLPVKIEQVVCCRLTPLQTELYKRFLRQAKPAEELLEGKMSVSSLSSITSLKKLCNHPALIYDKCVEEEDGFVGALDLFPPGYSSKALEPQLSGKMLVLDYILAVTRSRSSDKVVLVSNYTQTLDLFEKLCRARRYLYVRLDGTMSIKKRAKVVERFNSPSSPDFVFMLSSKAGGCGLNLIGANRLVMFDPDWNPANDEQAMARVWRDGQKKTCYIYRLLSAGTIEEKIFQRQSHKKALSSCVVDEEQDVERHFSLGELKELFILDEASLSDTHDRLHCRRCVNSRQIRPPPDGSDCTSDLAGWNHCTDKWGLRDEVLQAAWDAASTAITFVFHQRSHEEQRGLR
Active calls of the source: *; i = inactive; ? = inconclusive; . = no result given; + = active, no number.

SMILES | AF4-AF9 inh | S100A4 inh HTS | RAD52 inh | dFosB activator | RAD54 branch
COCC#Cc1ccc2c(c1)O[C@H](CN(C)C)[C@@H](C)CN([C@H](C)CO)S2(=O)=O | 0 | -9 | -3 | . | 4
CCN(C(=O)CN1C(=O)NC(c2ccccc2)(c2ccccc2)C1=O)c1ccccc1 | 38* | -11 | -13 | -8 | 4
CN(C)CCN(C(=O)c1ccc2ccccc2c1)c1nc2ccc(F)cc2s1 | . | . | . | 26* | 18
CC1CCN(C(C(=O)Nc2ccc3c(c2)OCO3)c2ccccc2)CC1 (stereo unspecified) | 52* | -1 | -2 | -7 | 5
O=S(=O)(NCC[C@H]1CC[C@H](NS(=O)(=O)c2ccccc2Cl)[C@@H](CO)O1)c1ccc(F)cc1 | 0 | 54 | -75 | . | -16
C#CCOCCOCCOCCNc1nc(N2CCN(C(=O)[C@H](CCCCN)n3cc(C(N)[C@H](C)CC)nn3)CC2)nc(N2CCN(C(=O)[C@H](CCC(=O)O)n3cc(C(N)[C@H](C)CC)nn3)CC2)n1 (stereo partly specified) | . | . | . | 6 | -39
CN1C=C/C(=C\c2cc[n+](C)c3ccccc23)c2ccccc21 | 56* | 0 | 79* | 38* | 82*
CC(Oc1ccc(C(=O)c2ccccc2)cc1)C(=O)Nc1ccc(S(N)(=O)=O)cc1 (stereo unspecified) | -9 | 3 | -3 | -10 | .
C[C@@H]1CCCCO[C@H](CN(C)S(=O)(=O)c2ccc(Cl)cc2)[C@H](C)CN([C@@H](C)CO)C(=O)c2cc(NC(=O)Nc3ccc4c(c3)OCO4)ccc2O1 | 1 | -13 | -14 | . | 1
CCCCCC(O)CCCC(=O)O (stereo unspecified) | -5 | -8 | -5 | -3 | 3
Cc1ccc(-c2cc(C(=O)N/N=C/c3ccccc3O)n[nH]2)o1 | -4 | -1 | -10 | 51* | 1
Cc1nc2ncccn2c1-c1csc(Nc2ccc(N(C)C)cc2)n1 | 44* | -4 | 4 | -10 | .
COc1ccccc1/C=C/C(=O)NCC(=O)N/N=C/c1cc(Br)ccc1OC | . | . | . | 1 | .
C[C@H](CO)N1C[C@H](C)[C@@H](CN(C)Cc2ccccc2)Oc2ncc(-c3cccc(F)c3)cc2C1=O | -2 | -1 | 21 | . | -1
O=C(C1CCOCC1)N1CC[C@@H]2[C@@H](CO)Nc3ccc(-c4ccc(F)cc4)cc3[C@@H]21 | 1 | 7 | -15 | . | 2
COc1ccc(/C=C/C(=O)NC(=S)NNC(=O)c2cnccn2)cc1 | -20 | 0 | -1 | 17* | .
COc1cccc(/C=N/NC(=O)CNC(=O)COc2cccc(C)c2)c1O | 4 | 7 | 5 | -1 | .
COc1ccc(Nc2nc(N3CCCC3)nc3ccccc23)c(OC)c1 | . | . | . | 39* | 100*
C[C@H]1CN([C@@H](C)CO)C(=O)Cc2cc(NC(=O)C3CCCCC3)ccc2O[C@@H]1CN(C)Cc1ccc(Oc2ccccc2)cc1 | -1 | 10 | -23 | . | -1
COc1cccc2c1C(=O)c1c(O)c3c(c(O)c1C2=O)CC(O)(C(C)=O)CC3OC1CC(N(C)C)C(O)C(C)O1 (stereo unspecified) | 14 | + | i | -371 | .
COc1ccc2c3c([nH]c2c1)[C@H](CO)N(Cc1cccc(Cl)c1)CC31CCN(C)CC1 | -1 | 6 | 19 | . | .
C(=C\c1sc(Nc2ccccc2)n[n+]1-c1ccccc1)/c1ccccc1 | 31* | -2 | -36 | 1 | 5
O=C(C[C@H]1C=C[C@H](NS(=O)(=O)c2ccc(F)cc2)[C@@H](CO)O1)N1CCN(c2ccccc2)CC1 | -3 | -14 | -10 | . | -16
CCOCCCNC(=O)Cn1nc(-c2ccccc2)ccc1=O | 51* | -9 | 0 | 0 | 1
C[C@@H]1CN([C@@H](C)CO)C(=O)CCCn2cc(nn2)CO[C@H]1CN(C)Cc1ccc2c(c1)OCCN2C | 1 | 3 | 5 | . | -1
CN(Cc1cn(-c2ccccc2)nc1-c1ccc2c(c1)OCO2)Cc1nccn1C | 33* | -1 | -9 | -5 | -9
COc1ccc2c3c([nH]c2c1)[C@H](CO)N(S(C)(=O)=O)CC31CN(CC2CCOCC2)C1 | -5 | 102* | 4 | . | .
